Measured values: BindingDB's records for doi:10.1021/jm000911j (Universidad De Valencia, 2000)
pIC50: −log10 of the molar value.

Biological target: Acyl carrier protein,/NADH dehydrogenase [ubiquinone] flavoprotein 1, mitochondrial (Bos taurus, UniProt P25708+P52505)
Assay: Inhibition of NADH oxidase activity.
How it was run: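 Beef-heart submitochondrial particles (sonicated frozen-thawed mitochondria), preactivated with 300 µM NADH, assayed at 22 °C in 50 mM potassium phosphate pH 7.4, 1 mM EDTA (0.28 nM complex I). Aerobic oxidation of 75 µM NADH with no added quinone, followed at 340 nm. Ethanolic compound added cumulatively, 5 min on ice per step, ethanol ≤2%. IC50 is the final concentration giving 50% inhibition.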

Sequence of Acyl carrier protein,/NADH dehydrogenase [ubiquinone] flavoprotein 1, mitochondrial (P25708 21-464 limits assumed, other chains not shown): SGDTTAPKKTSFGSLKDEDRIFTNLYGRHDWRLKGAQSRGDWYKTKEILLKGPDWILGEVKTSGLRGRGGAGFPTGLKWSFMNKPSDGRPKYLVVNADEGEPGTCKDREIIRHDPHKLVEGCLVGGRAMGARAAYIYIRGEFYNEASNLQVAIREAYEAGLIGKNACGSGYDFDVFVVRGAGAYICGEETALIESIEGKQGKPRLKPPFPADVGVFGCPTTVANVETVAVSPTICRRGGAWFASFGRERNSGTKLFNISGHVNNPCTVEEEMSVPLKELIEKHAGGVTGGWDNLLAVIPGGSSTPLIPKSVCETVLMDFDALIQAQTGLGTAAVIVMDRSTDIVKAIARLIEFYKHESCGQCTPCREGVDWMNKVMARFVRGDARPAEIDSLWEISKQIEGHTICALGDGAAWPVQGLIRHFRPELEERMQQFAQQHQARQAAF

Row | pIC50 | Compound
1 | 9.47 | CCCCCCCCCCC(N=O)[C@H]1CC[C@@H]([C@@H]2CC[C@H]([C@H](O)CCCCCCCCCCC(CC3=C[C@H](C)OC3=O)N=O)O2)O1 (some centres not stated) [3-{13-Hydroxy-2-hydroxyimino-13-[5'-(1-hydroxyimino-undecyl)-octahydro-[2,2']bifuranyl-5-yl]-tridecyl}-5-methyl-5H-furan-2-one(4,24-didehydroxy-4,24-dihydroxyliminorolliniastatin-1)]
2 | 9.47 | CCCCCCCCCC[C@H](O)[C@H]1CC[C@H]([C@H]2CC[C@H]([C@H](O)CCCCC(CCCCCCCC3=C[C@H](C)OC3=O)N=O)O2)O1 (some centres not stated) [10-oxime-guanacone]
